Results: ChEMBL document CHEMBL1122201, “Carboxyimamidate, a low-molecular-weight polyelectrolyte with antitumor properties and low toxicity” (1982)
“And” between values parts separate entries of the source, which are not always exact repeats. Equal values may be shown once.

Columns and labels:
[1] = organism: Mus musculus; assay: Tumor weight inhibition against Madison 109 lung carcinoma cells
[2] = organism: Mus musculus; assay: Tumor weight inhibition against Nettesheim lung carcinoma cells
[3] = tested on: Mus musculus; assay: Percent increase of mean life span of treated groups relative to the mean of the untreated control groups in the subcutaneous Lewis Lung Carcinoma model at a dose of 100-125 mg/kg/day; type: functional
Summary of the method: (§1)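 Lewis lung carcinoma model in mice, groups of 10. Dosing daily on days 1-5, 1-8 or 1-10, ip or subcutaneous. Dose ranges pooled from nine independent experiments run at different levels. ILS is the percent increase in mean life span, excluding cures, over the mean of 3 or 4 untreated control groups of 10. Survivors scored at day 60.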

[4] = tested on: Mus musculus; assay: Ratio of mean tumor volume of treated groups to that of the mean of total untreated controls in the subcutaneous Lewis Lung Carcinoma model at a dose of 2400-2512 (mg/kg)/day; type: functional
Summary of the method: (§2)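 Mice bearing sc Lewis lung carcinoma (groups of 10) received the saline-dissolved agent daily on days 1-5, 1-8 or 1-10, ip or sc. Perpendicular tumor diameters were measured with vernier calipers on day 14, and volume was taken as 0.5 × length × width². T/C is treated mean volume over the mean of all untreated controls (3-4 groups of 10), pooled across experiments as mean ± SE.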

[5] = tested on: Mus musculus; assay: Average proportion of total treated mice without palpable tumors was determined in the subcutaneous Lewis Lung Carcinoma model at a dose of 100-125 (mg/kg)/day; type: functional
Summary of the method: (§3)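 Sc-implanted Lewis lung carcinoma in mice, groups of 10. Agent dissolved in sterile saline and given daily on days 1-5, 1-8 or 1-10, ip or sc (0.5 mL/mouse). Each experiment had 3 or 4 untreated control groups of 10. The read-out was the average proportion of treated mice without palpable tumor on day 14, pooled over independent experiments as mean ± SE.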

[6] = tested on: Mus musculus; assay: Average proportion of total treated mice without palpable tumors was determined in the subcutaneous Lewis Lung Carcinoma model at a dose of 300-400 (mg/kg)/day; type: functional
Summary of the method: as §3

[7] = tested on: Mus musculus; assay: Percent increase of mean life span of treated groups relative to the mean of the untreated control groups in the subcutaneous Lewis Lung Carcinoma model at a dose of 2400-2512 (mg/kg)/day; type: functional
Summary of the method: as §1

[8] = organism: Mus musculus; assay: Increase in mean life span was measured against M5076 ovarian tumor; type: functional
Summary of the method: (§4)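 Tumor brei, 10%, 0.5 mL, implanted sc in groups of 10 mice: CD2F1 for Nettesheim and Madison, B6D2F1 for M5076. M5076 also implanted ip with the same inoculum; Madison im at 0.2 mL. Drug given ip in saline, 0.5 mL/mouse, at or below the maximally tolerated dose. ILS excludes long-term survivors. Animals held 60 days; t test.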

[9] = tested on: Mus musculus; assay: Ratio of mean tumor volume of treated groups to that of the mean of total untreated controls in the subcutaneous Lewis Lung Carcinoma model at a dose of 300-400 (mg/kg)/day; type: functional
Summary of the method: as §2

[10] = tested on: Mus musculus; assay: Proportion of survivors was determined on the 60th day at a dose of 158-251 mg/kg/day; type: functional
Summary of the method: as §1

[11] = organism: Mus musculus; assay: Increase in mean life span was measured against Gardner lymphosarcoma cells; type: functional
Summary of the method: (§5)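 10^6 Trypan blue-excluding cells implanted ip (P815 sc) in groups of 10 mice: B6D2F1 for L5178Y and P815, BALB/c for ADJ-PC6, C3H for Gardner. Drug given ip in sterile saline, 0.5 mL/mouse, at or below the maximally tolerated dose for the schedule. ILS excludes long-term tumor-free survivors. Animals held 60 days; Student's t test against untreated controls.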

[12] = tested on: Mus musculus; assay: Proportion of survivors was determined on the 60th day at a dose of 100-125 mg/kg/day; type: functional
Summary of the method: as §1

[13] = tested on: Mus musculus; assay: Proportion of survivors was determined on the 60th day at a dose of 2400-2512 (mg/kg)/day; type: functional
Summary of the method: as §1

[14] = tested on: Mus musculus; assay: Ratio of mean tumor volume of treated groups to that of the mean of total untreated controls in the subcutaneous Lewis Lung Carcinoma model at a dose of 100-125 (mg/kg)/day; type: functional
Summary of the method: as §2

[15] = tested on: Mus musculus; assay: Average proportion of total treated mice without palpable tumors was determined in the subcutaneous Lewis Lung Carcinoma model at a dose of 62-75 (mg/kg)/day; type: functional
Summary of the method: as §3

[16] = organism: Mus musculus; assay: Increase in mean life span was measured against B16 melanoma cells carcinoma 26; type: functional
[17] = organism: Mus musculus; assay: Increase in mean life span was measured against ADJ-PC6 plasmacytoma cells; type: functional
Summary of the method: as §5

[18] = tested on: Mus musculus; assay: Ratio of mean tumor volume of treated groups to that of the mean of total untreated controls in the subcutaneous Lewis Lung Carcinoma model at a dose of 900-1000 mg/kg/day; type: functional
Summary of the method: as §2

[19] = tested on: Mus musculus; assay: Percent increase of mean life span of treated groups relative to the mean of the untreated control groups in the subcutaneous Lewis Lung Carcinoma model at a dose of 900-1000 (mg/kg)/day; type: functional
Summary of the method: as §1

[20] = organism: Rattus norvegicus; assay: Increase in mean life span was measured against Walker carcinosarcoma cells
[21] = tested on: Mus musculus; assay: Proportion of survivors was determined on the 60th day at a dose of 62-75 mg/kg/day; type: functional
Summary of the method: as §1

[22] = organism: Mus musculus; assay: Tumor weight inhibition against P815 mastocytoma cells
[23] = tested on: Mus musculus; assay: Proportion of survivors was determined on the 60th day at a dose of 500-600 mg/kg/day; type: functional
Summary of the method: as §1

[24] = organism: Mus musculus; assay: Tumor weight inhibition against EMT6 mammary carcinoma cells
[25] = tested on: Mus musculus; assay: Percent increase of mean life span of treated groups relative to the mean of the untreated control groups in the subcutaneous Lewis Lung Carcinoma model at a dose of 500-600 (mg/kg)/day; type: functional
Summary of the method: as §1

[26] = organism: Mus musculus; assay: Increase in mean life span was measured against Nettesheim lung carcinoma cells; type: functional
Summary of the method: as §4

[27] = tested on: Mus musculus; assay: Percent increase of mean life span of treated groups relative to the mean of the untreated control groups in the subcutaneous Lewis Lung Carcinoma model at a dose of 300-400 (mg/kg)/day; type: functional
Summary of the method: as §1

[28] = tested on: Mus musculus; assay: Ratio of mean tumor volume of treated groups to that of the mean of total untreated controls in the subcutaneous Lewis Lung Carcinoma model at a dose of 500-600 (mg/kg)/day; type: functional
Summary of the method: as §2

[29] = tested on: Walker carcinosarcoma 256 (Rattus norvegicus); assay: Tumor weight inhibition Walker carcinosarcoma cells against
[30] = organism: Mus musculus; assay: Increase in mean life span was measured against colon carcinoma 26 cells; type: functional, Colon 26
Summary of the method: (§6)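 Colon carcinoma 26: 0.5 mL of 1% brei implanted sc or ip in groups of 10 CD2F1 mice. Drug given ip in sterile saline, 0.5 mL/mouse, at or below the maximally tolerated dose for the schedule. Mean life span excludes long-term tumor-free survivors. Animals held 60 days; Student's t test against untreated controls.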

[31] = tested on: Mus musculus; assay: Average proportion of total treated mice without palpable tumors was determined in the subcutaneous Lewis Lung Carcinoma model at a dose of 1200-1500 (mg/kg)/day; type: functional
Summary of the method: as §3

[32] = organism: Mus musculus; assay: Increase in mean life span was measured against colon carcinoma; type: functional
[33] = tested on: Mus musculus; assay: Average proportion of total treated mice without palpable tumors was determined in the subcutaneous Lewis Lung Carcinoma model at a dose of 500-600 (mg/kg)/day; type: functional
Summary of the method: as §3

[34] = tested on: Mus musculus; assay: Percent increase of mean life span of treated groups relative to the mean of the untreated control groups in the subcutaneous Lewis Lung Carcinoma model at a dose of 158-251 (mg/kg)/day; type: functional
Summary of the method: as §1

[35] = tested on: Mus musculus; assay: Proportion of survivors was determined on the 60th day at a dose of 1200-1500 (mg/kg)/day; type: functional
Summary of the method: as §1

[36] = tested on: Mus musculus; assay: Average proportion of total treated mice without palpable tumors was determined in the subcutaneous Lewis Lung Carcinoma model at a dose of 900-1000 (mg/kg)/day; type: functional
Summary of the method: as §3

[37] = organism: Mus musculus; assay: Tumor weight inhibition against B16 melanoma cells
[38] = tested on: Mus musculus; assay: Ratio of mean tumor volume of treated groups to that of the mean of total untreated controls in the subcutaneous Lewis Lung Carcinoma model at a dose of 1200-1500 mg/kg/day; type: functional
Summary of the method: as §2

[39] = organism: Mus musculus; assay: Increase in mean life span was measured against EMT6 mammary carcinoma cells; type: functional
Summary of the method: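 EMT6 given as sc trochar implants in C3H mice, groups of 10. Drug given ip in sterile saline, 0.5 mL/mouse, at or below the maximally tolerated dose for the schedule. Mean life span excludes long-term tumor-free survivors. Animals held 60 days after implantation; Student's t test against untreated controls.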

[40] = tested on: Mus musculus; assay: Percent increase of mean life span of treated groups relative to the mean of the untreated control groups in the subcutaneous Lewis Lung Carcinoma model at a dose of 1200-1500 (mg/kg)/day; type: functional
Summary of the method: as §1

[41] = tested on: Mus musculus; assay: Average proportion of total treated mice without palpable tumors was determined in the subcutaneous Lewis Lung Carcinoma model at a dose of 2400-2512 (mg/kg)/day; type: functional
Summary of the method: as §3

[42] = tested on: Mus musculus; assay: Average proportion of total treated mice without palpable tumors was determined in the subcutaneous Lewis Lung Carcinoma model at a dose of 158-251 (mg/kg)/day; type: functional
Summary of the method: as §3

[43] = tested on: Mus musculus; assay: Ratio of mean tumor volume of treated groups to that of the mean of total untreated controls in the subcutaneous Lewis Lung Carcinoma model at a dose of 158-251 (mg/kg)/day; type: functional
Summary of the method: as §2

[44] = organism: Mus musculus; assay: Increase in mean life span was measured against M5076 ovarian tumor cells; type: functional
Summary of the method: as §4

[45] = organism: Mus musculus; assay: Increase in mean life span was measured against L5178 Y leukemia cells; type: functional
Summary of the method: as §5

[46] = organism: Mus musculus; assay: Tumor weight inhibition against M5076 ovarian tumor
[47] = tested on: Mus musculus; assay: Percent increase of mean life span of treated groups relative to the mean of the untreated control groups in the subcutaneous Lewis Lung Carcinoma model at a dose of 62-75 (mg/kg)/day; type: functional
Summary of the method: as §1

[48] = organism: Mus musculus; assay: Tumor weight inhibition against colon carcinoma 26
[49] = organism: Mus musculus; assay: Increase in mean life span was measured against B16 melanoma cells; type: functional
[50] = tested on: Mus musculus; assay: Ratio of mean tumor volume of treated groups to that of the mean of total untreated controls in the subcutaneous Lewis Lung Carcinoma model at a dose of 62-75 mg/kg/day; type: functional
Summary of the method: as §2

[51] = organism: Mus musculus; assay: Increase in mean life span was measured against colon carcinoma 26; type: functional
Summary of the method: as §6

[52] = organism: Mus musculus; assay: Increase in mean life span was measured against Madison 109 lung carcinoma cells; type: functional, M109
Summary of the method: as §4

[53] = organism: Mus musculus; assay: Tumor weight inhibition against colon carcinoma 38
[54] = tested on: Mus musculus; assay: Proportion of survivors was determined on the 60th day at a dose of 900-1000 mg/kg/day; type: functional
Summary of the method: as §1

[55] = tested on: Mus musculus; assay: Proportion of survivors was determined on the 60th day at a dose of 300-400 (mg/kg)/day; type: functional
Summary of the method: as §1

CC(c1ccccc1)C1C(=O)NC(=O)C1CCC(C(N)=O)C(CCC(CC(=O)O)C(N)=O)C(=O)O.N.N (stereo not given)
TWI [1]: 67 and 78 and 50 | TWI [2]: 39 | ILS [3]: 12% | T/C [4]: 0.1 | Average proportion [5]: 0.1 | Average proportion [6]: 0.27 | ILS [7]: -28% | ILS [8]: 20% | T/C [9]: 0.4 | Proportion of survivors [10]: 0.04 | ILS [11]: 4% | Proportion of survivors [12]: 0.04 | Proportion of survivors [13]: 0.13 | T/C [14]: 0.62 | Average proportion [15]: 0.08 | ILS [16]: 7% | ILS [17]: 24% | T/C [18]: 0.17 | ILS [19]: 19% | ILS [20]: 3% | Proportion of survivors [21]: 0.03 | TWI [22]: 60 and 53 | Proportion of survivors [23]: 0.12 | TWI [24]: 14 | ILS [25]: 15% | ILS [26]: 6% | ILS [27]: 17% | T/C [28]: 0.32 | TWI [29]: 21 | ILS [30]: 48% and 31% and 75% | Average proportion [31]: 0.48 | ILS [32]: 14% | Average proportion [33]: 0.29 | ILS [34]: 15% | Proportion of survivors [35]: 0.21 | Average proportion [36]: 0.47 | TWI [37]: 74 | T/C [38]: 0.16 | ILS [39]: 13% | ILS [40]: 24% | Average proportion [41]: 0.6 | Average proportion [42]: 0.14 | T/C [43]: 0.58 | ILS [44]: 40% | ILS [45]: 5% | TWI [46]: 89 | ILS [47]: 12% | TWI [48]: 70 | ILS [49]: 21% and 11% | T/C [50]: 0.59 | ILS [51]: 22% | ILS [52]: 27% and 23% and 20% | TWI [53]: 44 | Proportion of survivors [54]: 0.21 | Proportion of survivors [55]: 0.09
